Data as given in ChEMBL document CHEMBL1158388, “Preparation of spermine conjugates with acidic retinoids with potent ribonuclease P inhibitory activity” (Eur J Med Chem, 2009).

Assay: Inhibition of Dictyostelium discoideum AX2 RNase P by double reciprocal plot
Method in brief: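 RNase P purified from D. discoideum wild-type cells; 37 °C reactions in buffer D (50 mM Tris/HCl pH 7.6, 10 mM NH4Cl, 5 mM MgCl2, 5 mM DTT) with 2–5 fmol in vitro labeled S. pombe pre-tRNASer transcript and 1.3 µg enzyme-fraction protein, 10% DMSO; stopped with formamide/EDTA dye. Ki from slopes of 1/v vs 1/[pre-tRNA] plots replotted against inhibitor concentration.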

Row | Compound | Ki
1 | COc1cc(C)c(/C=C/C(C)=C/C=C/C(C)=C/C(=O)NCCCNCCCCNCCCN)c(C)c1C [N1-Acitretinylspermine] | 2.45 µM
2 | CC1=C(/C=C/C(C)=C/C=C/C(C)=C\C(=O)O)C(C)(C)CCC1 [ISOTRETINOIN] | 20 µM
3 | CC1=C(/C=C/C(C)=C/C=C/C(C)=C/CO)C(C)(C)CCC1 [RETINOL] | 1480 µM
4 | CCOC(=O)c1ccc(/C=C(\C)c2ccc3c(c2)C(C)(C)CCC3(C)C)cc1 [AROTINOID] | 4350 µM
5 | COc1cc(C)c(/C=C/C(C)=C/C=C/C(C)=C/C(=O)O)c(C)c1C [ACITRETIN] | 8 µM
6 | CC1=C(/C=C/C(C)=C/C=C/C(C)=C/C(=O)O)C(C)(C)CCC1 [TRETINOIN] | 15 µM
7 | CCS(=O)(=O)c1ccc(/C=C(\C)c2ccc3c(c2)C(C)(C)CCC3(C)C)cc1 [ETAROTENE] | 3600 µM
8 | CC1=C(/C=C/C(C)=C/C=C/C(C)=C/C(=O)N(CCCN)CCCCN(CCCN)C(=O)/C=C(C)/C=C/C=C(C)/C=C/C2=C(C)CCCC2(C)C)C(C)(C)CCC1 | 1.1 µM
9 | C/C(=C\c1ccc(C(=O)O)cc1)c1ccc2c(c1)C(C)(C)CCC2(C)C | 45 µM
10 | CC1=C(/C=C/C(C)=C/C=C/C(C)=C/C(=O)NCCCNCCCCNCCCN)C(C)(C)CCC1 | 2.4 µM
